Data taken from ChEMBL document CHEMBL1781883, “Design of novel neurokinin 1 receptor antagonists based on conformationally constrained aromatic amino acids and discovery of a potent chimeric opioid agonist-neurokinin 1 receptor antagonist” (J Med Chem, 2011).
Active and inactive are the calls of the source. The calls are words filed in the database; no cut-off is given here.

How the values were obtained:
Substance-P receptor [1] = molecular target: T1, Substance-P receptor (Homo sapiens, UniProt P25103); experiment: Antagonist activity at NK1 receptor; type: functional
T1 sequence (P25103 whole entry): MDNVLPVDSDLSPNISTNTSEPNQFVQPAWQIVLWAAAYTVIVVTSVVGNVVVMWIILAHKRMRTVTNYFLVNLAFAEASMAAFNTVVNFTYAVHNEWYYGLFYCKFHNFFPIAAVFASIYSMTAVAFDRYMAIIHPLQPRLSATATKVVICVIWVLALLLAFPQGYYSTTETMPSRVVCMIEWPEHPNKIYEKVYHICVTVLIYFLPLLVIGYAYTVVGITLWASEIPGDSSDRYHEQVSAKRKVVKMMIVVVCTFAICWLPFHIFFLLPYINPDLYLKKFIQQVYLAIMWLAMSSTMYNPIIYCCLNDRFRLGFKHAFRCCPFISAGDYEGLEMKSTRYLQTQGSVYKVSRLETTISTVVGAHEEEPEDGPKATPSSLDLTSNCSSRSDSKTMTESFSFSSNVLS

Substance-P receptor [2] = molecular target: T1, Substance-P receptor; experiment: Agonist activity at human NK1 receptor expressed in CHO-K1 cells at 10^-4 M after 30 mins by aequorin luminescence assay; type: functional, cell-based
Summary of the method: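 CHO-K1 cells stably expressing human NK1R and transfected with apoaequorin; loaded 4 h with 5 μM coelenterazine h in BSA-medium, diluted 10-fold, further 30 min. Compound added to wells; cells (2.5 × 10^4) injected, light read every second for 30 s, then 10 nM ATP injected as positive control and read 10 s more. Duplicates; expressed as % of luminescence at 10^-4 M SP.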

Substance-P receptor [3] = molecular target: T1, Substance-P receptor; experiment: Antagonist activity at human NK1 receptor expressed in CHO-K1 cells assessed as inhibition of substance P-induced calcium-dependent aequorine luminescence; type: functional, cell-based; conditions: read-out: pA2 (converted)
Summary of the method: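 Aequorin-expressing CHO-K1/hNK1 cells charged 4 h with 5 μM coelenterazine h, then diluted and held 30 min. SP series 10^-11 to 10^-4 M combined with test compound at 10^-8 to 10^-4 M; cell injection started 30 s luminescence read, then 10 nM ATP control.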

Substance-P receptor [4] = molecular target: T1, Substance-P receptor; experiment: Displacement of [3H]SP from human recombinant NK1 receptor expressed in CHO cells after 20 mins by liquid scintillation counting; type: cell-based
Summary of the method: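 Crude membranes from hNK1/CHO cells; 20 µg incubated with 0.4 nM [3H]SP and six test concentrations in duplicate, 50 mM Tris pH 7.4 with 5 mM MgCl2, bacitracin, bestatin, captopril, PMSF; 25 °C, 20 min. Nonspecific binding with 10 µM SP. Filtration on PEI-soaked GF/B, scintillation counting; IC50 by nonlinear regression, Ki by Cheng–Prusoff; three independent experiments, mean ± SEM.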

Compound | IC50 (Substance-P receptor [1]) | Activity (Substance-P receptor [2]) | Kb (Substance-P receptor [3]) | Ki (Substance-P receptor [4])
O=C1O[C@@H](Cc2c[nH]c3ccccc23)C(=O)N1Cc1cc(C(F)(F)F)cc(C(F)(F)F)c1 | 25 nM |  |  | 
CC(=O)N[C@H]1Cc2ccccc2[C@@H](c2ccccc2)N(CC(=O)NCc2cc(C(F)(F)F)cc(C(F)(F)F)c2)C1=O |  | inactive |  | 
CC(=O)N[C@H]1Cc2ccccc2[C@@H](c2ccccc2)N(CC(=O)N(C)Cc2cc(C(F)(F)F)cc(C(F)(F)F)c2)C1=O |  | inactive |  | 
CC(=O)N1Cc2ccccc2C[C@H]1C(=O)NCc1cc(C(F)(F)F)cc(C(F)(F)F)c1 |  | inactive |  | 
CC(=O)N[C@H]1Cc2c([nH]c3ccccc23)CN(Cc2cc(C(F)(F)F)cc(C(F)(F)F)c2)C1=O |  | inactive |  | 
CC(=O)N[C@H]1Cc2c([nH]c3ccccc23)CN(CC(=O)N(C)Cc2cc(C(F)(F)F)cc(C(F)(F)F)c2)C1=O |  | inactive |  | 
CC(=O)N[C@@H]1Cc2ccccc2[C@@H](c2ccccc2)N(CC(=O)N(C)Cc2cc(C(F)(F)F)cc(C(F)(F)F)c2)C1=O |  | inactive |  | 
CC(=O)N1Cc2[nH]c3ccccc3c2C[C@@H]1C(=O)N(C)Cc1cc(C(F)(F)F)cc(C(F)(F)F)c1 |  | inactive |  | 
CC(=O)N1Cc2[nH]c3ccccc3c2C[C@H]1C(=O)N(C)Cc1cc(C(F)(F)F)cc(C(F)(F)F)c1 |  | inactive |  | 
CC(=O)N[C@@H]1Cc2c([nH]c3ccccc23)CN(CC(=O)N(C)Cc2cc(C(F)(F)F)cc(C(F)(F)F)c2)C1=O |  | inactive |  | 
CC(=O)N1Cc2ccccc2C[C@H]1C(=O)N(C)Cc1cc(C(F)(F)F)cc(C(F)(F)F)c1 |  | inactive | 31.6 nM | 32 nM
CC(=O)N[C@H]1Cc2ccccc2CN(CC(=O)NCc2cc(C(F)(F)F)cc(C(F)(F)F)c2)C1=O |  | inactive | 631 nM | 387 nM
CC(=O)N[C@H]1Cc2ccccc2CN(CC(=O)N(C)Cc2cc(C(F)(F)F)cc(C(F)(F)F)c2)C1=O |  | inactive | 3.98 nM | 27 nM
